Measurements reported in ChEMBL document CHEMBL1150125, “Antiplasmodial activity of alkaloids from various strychnos species” (J Nat Prod, 2002).

Assays:
[1] = system: Plasmodium falciparum; test: Antiplasmodial activity against chloroquine-resistant Plasmodium falciparum FCB1-R/Colombia by [3H]hypoxanthine uptake; assay type: functional, organism-based
Procedure, shortened: (§1)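 Asexual erythrocytic stages kept in continuous culture (Trager and Jensen method). Each sample run as eight 4-fold dilutions, final 20 to 0.0012 µg/mL, in duplicate. IC50 and IC90 derived; number of independent experiments per value given separately.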

[2] = system: Plasmodium falciparum; test: Antiplasmodial activity against chloroquine-resistant Plasmodium falciparum W2/Indochina by [3H]hypoxanthine uptake; assay type: functional, organism-based; procedure, shortened: as §1
[3] = system: Plasmodium falciparum; test: Antiplasmodial activity against chloroquine-sensitive Plasmodium falciparum FCA 20/ Ghana by [3H]hypoxanthine uptake; assay type: functional, organism-based; procedure, shortened: as §1
[4] = Selectivity index, ratio of IC50 for human HCT116 cells to IC50 for chloroquine-sensitive Plasmodium falciparum FCA 20/ Ghana; assay type: toxicity, cell-based, HCT-116; conditions: HCT116 cells versus Plasmodium falciparum FCA 20/Ghana, read-out: Ratio IC50
Procedure, shortened: (§2)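 Selectivity index = IC50 in HCT-116 cells / IC50 in P. falciparum. Cell IC50: 5000 HCT-116 cells per well with drug, DMSO controls, 72 h incubation, then WST-1 for 30 min at 37 °C. Absorbance read against a cell-free blank and expressed as percent of control. Two independent experiments, each in triplicate, means ± SEM.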

[5] = system: HCT-116; test: Cytotoxicity against human HCT116 cells after 72 hrs by WST1 assay; assay type: cell-based; conditions: HCT-116, 72 h
Procedure, shortened: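 HCT-116 colon cancer cells were seeded at 5000 per well in medium containing the test drugs, with matched DMSO controls. After 72 h, WST-1 was added for 30 min at 37 °C. Absorbance was read against a cell-free medium plus WST-1 blank and expressed as percent of control. Two independent experiments were run, each in triplicate, and means ± SEM were calculated.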

[6] = Selectivity index, ratio of IC50 for human HCT116 cells to IC50 for chloroquine-resistant Plasmodium falciparum W2/Indochina; assay type: toxicity, cell-based, HCT-116; conditions: HCT116 cells versus Plasmodium falciparum W2/Indochina, read-out: Ratio IC50; procedure, shortened: as §2
[7] = Selectivity index, ratio of IC50 for human HCT116 cells to IC50 for moderately chloroquine-resistant Plasmodium falciparum FCB1-R/Colombia; assay type: toxicity, cell-based, HCT-116; conditions: HCT116 cells versus Plasmodium falciparum FCB1-R/Colombia, read-out: Ratio IC50; procedure, shortened: as §2
[8] = Plasmodium falciparum, FCB1-R/Colombia
[9] = Plasmodium falciparum, W2/Indochina
[10] = Plasmodium falciparum, FCA 20/ Ghana

Structure (SMILES) | IC50 [1, 8] | IC90 [1, 8] | IC50 [2, 9] | IC90 [2, 9] | IC50 [3, 10] | IC90 [3, 10] | selectivity ratio [4] | IC50 [5] | selectivity ratio [6] | selectivity ratio [7] | IC90 [2] | IC50 [3] | IC50 [1] | IC90 [1] | IC50 [2] | IC90 [3]
CC[C@H]1CN2CCC3c4ccccc4NC3[C@H]2C[C@@H]1C[C@@H]1NCCc2c1[nH]c1ccccc21 (stereo not given in full) [OCHROLIFUANINE E] | 0.702 µM | 2.42 µM | 1.9 µM | 6.76 µM | 0.276 µM | 1.49 µM | 20.7 | 5.7 µM | 3 | 8.12 | – | – | – | – | – | –
C/C=C1/CN2CC[C@]34c5ccccc5N5C(=O)C([C@H]6C[C@]78c9ccccc9N9C(=O)C=C[C@@H]([C@H]97)[C@H]7C[C@@H]8N6C/C7=C/C)=C[C@H]([C@H]53)[C@H]1C[C@H]24 [SUNGUCINE] | – | – | 10.1 µM | 33.2 µM | 7.82 µM | 26.3 µM | 0.79 | 6.2 µM | 0.611 | – | – | – | – | – | – | –
C/C=C1\CN2CCC3c4ccccc4NC3[C@@H]2C[C@@H]1CC1=NCCc2c1[nH]c1ccccc21 (stereo not given in full) [DIHYDROUSAMBARENSINE] | – | – | 0.032 µM | 4.68 µM | 0.857 µM | 2.49 µM | 14 | 12 µM | 375 | – | – | – | – | – | – | –
C=CC1CN2CC[C@@]34c5cc(C(C)C6=CN7CC[C@]89c%10ccccc%10N[C@H]8[C@@H](CO)[C@H]6C[C@H]79)ccc5N[C@@H]3[C@@H](CO)[C@@H]1C[C@@H]24 (stereo in doubt; 68) [PANGANENSINE X] | 12.9 µM | 26.1 µM | 17 µM | – | – | 34.8 µM | – | – | – | – | 85.8 µM | 14.9 µM | – | – | – | –
C=C[C@H]1CN2CCc3c([nH]c4ccccc34)[C@@H]2C[C@@H]1C[C@H]1c2[nH]c3ccccc3c2CCN1C [USAMBARINE] | – | – | 2.36 µM | 7.29 µM | 2.5 µM | 9.21 µM | – | – | – | – | – | – | – | – | – | –
CC[C@H]1CN2CCC3c4ccccc4NC3[C@@H]2C[C@@H]1C[C@H]1NCCc2c1[nH]c1ccccc21 (stereo not given in full) [OCHROLIFUANINE A] | 0.266 µM | 1.02 µM | 0.492 µM | 1.38 µM | 0.118 µM | 0.495 µM | 136 | 16.1 µM | 32.8 | 60.7 | – | – | – | – | – | –
CC[C@H]1CN2CCC3c4ccc(O)c([C@@H]5CCCN5C)c4NC3[C@@H]2C[C@@H]1C[C@H]1c2[nH]c3ccccc3c2CCN1C (stereo not given in full) [ISOSTRYCHNOPENTAMINE] | 0.104 µM | 0.386 µM | 0.152 µM | 0.628 µM | 0.12 µM | 0.45 µM | 62.3 | 7.47 µM | 49.1 | 71.8 | – | – | – | – | – | –
C/C=C1/CN2[C@@H](C3=C[C@@H]4[C@@H]5N(C3=O)c3ccccc3[C@@]53CCN5C/C(=C/CO)[C@@H]4C[C@H]53)C[C@@]34c5ccccc5N5C(=O)CC=C([C@H]1C[C@H]23)[C@H]54 | 0.207 µM | 1.47 µM | 0.14 µM | 1.35 µM | 0.847 µM | 4.35 µM | 19.1 | 16.2 µM | 115 | 78.3 | – | – | – | – | – | –
C/C=C1/CN2CCc3c([nH]c4ccccc34)[C@@H]2C[C@@H]1C1=CN2c3ccccc3[C@]34CCN5C/C(=C/CO)[C@H](C[C@H]53)[C@@H]([C@@H]1O)[C@H]24 [TETRADEHYDROLONGICAUDATINE Y] | – | – | 0.958 µM | 12.1 µM | 1.24 µM | 7.97 µM | – | – | – | – | – | – | – | – | – | –
C/C=C1/CN2[C@@H](C3=C[C@@H]4[C@@H]5N(C3=O)c3ccccc3[C@@]53CCN5C/C(=C/C)[C@@H]4C[C@H]53)C[C@@]34c5ccccc5N5C(=O)CC=C([C@H]1C[C@H]23)[C@H]54 [ISOSUNGUCINE] | – | – | 0.265 µM | 1.72 µM | 1.32 µM | 7.06 µM | – | – | – | – | – | – | – | – | – | –
C/C=C1\CN2CC[C@]34c5ccccc5N5[C@@H]6O[C@H]([C@H]([C@H]53)[C@H]1C[C@H]24)N1c2ccccc2[C@]23CCN4C/C(=C/C)[C@H](C[C@H]42)[C@H]6[C@H]13 (stereo in doubt; 53) [MATOPENSINE] | – | – | – | – | – | – | – | – | – | – | 86.7 µM | 13.2 µM | 4.67 µM | 24.8 µM | 8.66 µM | 73.3 µM
C[C@@H]1OC[C@H]2[C@@H]3C[C@H]4N(CC[C@]45c4ccccc4N[C@H]25)/C(=C/C2=CN4CC[C@]56c7ccccc7N[C@H]5[C@H](CO)[C@H]2C[C@H]46)[C@@H]31 | 5.27 µM | 12.7 µM | > 20 µM | – | 9.77 µM | 17.7 µM | – | – | – | – | – | – | – | – | – | –
c1ccc2c(c1)C[C@H]1C3Nc4ccccc4C3CCN1C2 (stereo not given in full) | 12.9 µM | 47.4 µM | 18.3 µM | 89.5 µM | 11.3 µM | 42.2 µM | – | – | – | – | – | – | – | – | – | –
CN1CCC2c3ccccc3N3C2[C@@H]1C[C@@H](C1=CCOC1=O)C[C@@H]3O (stereo not given in full) [AKAGERINE LACTONE] | 27.5 µM | 55.2 µM | 25.9 µM | 53.3 µM | 17 µM | 60.7 µM | – | – | – | – | – | – | – | – | – | –
C/C=C1/CN2CCc3c([nH]c4ccccc34)[C@@H]2C[C@@H]1Cc1nccc2c1[nH]c1ccccc12 [USAMBARENSINE] | – | – | 0.594 µM | 4.83 µM | – | 4.41 µM | – | – | – | – | – | – | – | – | – | –
CC1C2=CN3CCc4c([nH]c5ccc(O)cc45)C3CC2CC2NCCC3c4ccccc4N1C23 (stereo in doubt; 65) [JANUSSINE A] | – | – | – | – | – | – | – | – | – | – | 27.8 µM | 12.6 µM | 17 µM | 33.1 µM | 4.75 µM | 34.9 µM
C/C=C1/CN2CCc3c([nH]c4ccccc34)[C@@H]2C[C@@H]1C1CCC([C@H]2C[C@H]3c4[nH]c5ccccc5c4CCN3C/C2=C/C)C1 (stereo not given in full) [STRYCHNOFURANINE] | 10.8 µM | 33.5 µM | 2.8 µM | 16 µM | 4.11 µM | 15 µM | – | – | – | – | – | – | – | – | – | –
CC1C2=CN3CCc4c([nH]c5ccc(O)cc45)C3CC2CC2NCCC3c4ccccc4N1C23 (stereo in doubt; 64) [JANUSSINE A] | 15.9 µM | 28.3 µM | – | 27.6 µM | 9.55 µM | 30.9 µM | – | – | – | – | – | – | – | – | 12.7 µM | –
C=C1c2[nH]c3ccccc3c2CCN2C[C@H](CC)CC[C@H]12 [NGOUNIENSINE] | 17.8 µM | 62.8 µM | 20.2 µM | 70.1 µM | 26.8 µM | 71 µM | – | – | – | – | – | – | – | – | – | –
C[C@@H]1CC[C@H]2[C@@H](C)C(=O)O[C@@H]3O[C@@]4(C)CC[C@@H]1[C@]32OO4 [ARTEMISININ] | 0.005 µM | 0.013 µM | 0.002 µM | 0.017 µM | – | – | – | – | – | – | – | – | – | – | – | –
C/C=C1/CN2CC[C@@]34c5ccccc5N5C([C@H]6[C@@H]7N(C(C)=O)c8ccccc8[C@@]78CCN7C/C(=C/C)[C@@H]6C[C@H]78)OC=C([C@H]1C[C@H]23)[C@H]54 (stereo not given in full) | 2.12 µM | 7.13 µM | 3.31 µM | 18.5 µM | 4.58 µM | 18.7 µM | – | – | – | – | – | – | – | – | – | –
C/C=C1/CN2CCc3c([nH]c4ccccc34)[C@@H]2C[C@@H]1C1=CN2c3ccccc3[C@]34CCN5C/C(=C/C)[C@H](C[C@H]53)[C@@H]([C@@H]1O)[C@H]24 [LONGICAUDATINE F] | 11.7 µM | 33.4 µM | 9.58 µM | 28.1 µM | 7.7 µM | 26.7 µM | – | – | – | – | – | – | – | – | – | –
C=C[C@H]1CN2CC[C@H]1C[C@H]2[C@H](O)c1ccnc2ccc(OC)cc12 [QUININE] | 0.2 µM | 2.74 µM | 0.413 µM | 1.72 µM | 0.269 µM | 1.91 µM | – | – | – | – | – | – | – | – | – | –
C=CC1CN2CC[C@@]34c5cc(C(C)C6=CN7CC[C@]89c%10ccccc%10N[C@H]8[C@@H](CO)[C@H]6C[C@H]79)ccc5N[C@@H]3[C@@H](CO)[C@@H]1C[C@@H]24 (stereo in doubt; 67) [PANGANENSINE X] | – | – | – | 78.7 µM | 10.4 µM | – | – | – | – | – | – | – | 13.5 µM | 43.7 µM | 17.4 µM | 68.2 µM
C=C1c2[nH]c3ccccc3c2CCN2C[C@@H](CC)CC[C@H]12 [EPINGOUNIENSINE] | 16.3 µM | 49.7 µM | 15.8 µM | 52.8 µM | 7.8 µM | 26.9 µM | – | – | – | – | – | – | – | – | – | –
CCN(CC)CCCC(C)Nc1ccnc2cc(Cl)ccc12 (stereo not given) [CHLOROQUINE] | – | 0.084 µM | – | 1.75 µM | – | 0.071 µM | – | 33.7 µM | – | – | – | – | – | – | – | –
